Laboratory results reported in ChEMBL document CHEMBL4311965, “Antimicrobial activity of amphipathic α,α-disubstituted β-amino amide derivatives against ESBL - CARBA producing multi-resistant bacteria; effect of halogenation, lipophilicity and cationic character” (Eur J Med Chem, 2019).
≈ marks a conversion by molar mass, not a printed value.

Tests used:
[1] = system: Corynebacterium glutamicum; experiment: Antibacterial activity against Corynebacterium glutamicum ATCC 13032 cultured in MHB medium assessed as no bacterial growth incubated at 20 degC for 24 hrs by microdilution susceptibility test; format: functional; details: ATCC 13032, 24 h
Procedure, shortened: (§1)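 Broth microdilution per CLSI M07-A9 with modifications. Inoculum about 2.5–3 x 10⁴ cells/mL in Mueller-Hinton broth, mixed 1:1 with test derivative. DMSO stocks diluted in double-distilled water, final DMSO <1%. Incubation 24 h at 37 °C (20 °C for C. glutamicum). Growth and sterility controls included; oxytetracycline reference.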

[2] = system: Escherichia coli; experiment: Antibacterial activity against Escherichia coli ATCC 25922 cultured in MHB medium assessed as no bacterial growth incubated at 37 degC for 24 hrs by microdilution susceptibility test; format: functional; details: ATCC 25922, 24 h; procedure, shortened: as §1
[3] = system: Pseudomonas aeruginosa; experiment: Antibacterial activity against Pseudomonas aeruginosa PA01 DSM 19880 (ATCC 15692) cultured in MHB medium assessed as no bacterial growth incubated at 37 degC for 24 hrs by microdilution susceptibility test; format: functional; details: PAO1 DSM 19880 (ATCC 15692); procedure, shortened: as §1
[4] = system: Erythrocyte; experiment: Hemolytic activity against human RBC incubated for 1 hr; format: cell-based
Procedure, shortened: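 Heparinized human blood washed three times in warm PBS and set to 10% hct. Erythrocytes at 1% v/v final, with compound in PBS (DMSO <1%), shaken 1 h at 37 °C and then centrifuged. Supernatant absorbance read at 405 and 545 nm after PBS background subtraction. Haemolysis taken relative to 1% Triton X-100. Three independent replicates, EC50 averaged.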

[5] = Selectivity index, ratio of EC50 for hemolytic activity against human RBC to MIC for antibacterial activity against Staphylococcus aureus ATCC 9144; format: toxicity; details: human red blood cells (RBC)
Procedure, shortened: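 Selectivity index is the RBC haemolysis EC50 divided by the MIC against the E. coli or S. aureus reference strain.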

[6] = system: Staphylococcus aureus; experiment: Antibacterial activity against multidrug-resistant Staphylococcus aureus WIS cultured in MHB medium assessed as reduction in bacterial growth incubated for 24 hrs by microdilution susceptibility test; format: functional
Procedure, shortened: (§2)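 Broth microdilution per CLSI M07-A9 (modified). Working solutions made from concentrated DMSO stocks kept at r.t., diluted in double-distilled water, final DMSO <1%. Inoculum 1–1.2 x 10⁶ cells/mL in Mueller-Hinton broth, mixed 1:1 with compound. 37 °C, 24 h, four parallels. Read as OD₆₀₀. Where precipitation left residual OD, the point of major OD decrease was taken as the inhibitory concentration.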

[7] = system: Staphylococcus aureus; experiment: Antibacterial activity against multidrug-resistant Staphylococcus aureus IHT 99040 cultured in MHB medium assessed as reduction in bacterial growth incubated for 24 hrs by microdilution susceptibility test; format: functional; details: IHT 99040, 24 h; procedure, shortened: as §2
[8] = system: Enterococcus faecium; experiment: Antibacterial activity against multidrug-resistant Enterococcus faecium 50673722 cultured in BHIB medium assessed as reduction in bacterial growth incubated for 24 hrs by microdilution susceptibility test; format: functional; details: Enterococcus faecium, 50673722, 24 h
Procedure, shortened: (§3)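 Enterococci grown in Brain Heart Infusion broth, otherwise broth microdilution per CLSI M07-A9 (modified). Concentrated DMSO stocks kept at r.t. and diluted in double-distilled water, final DMSO <1%. Inoculum 1–1.2 x 10⁶ cells/mL mixed 1:1 with compound. 37 °C, 24 h, four parallels. OD₆₀₀ read-out, lowest concentration with no growth.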

[9] = system: Enterococcus faecium; experiment: Antibacterial activity against multidrug-resistant Enterococcus faecium K36-18 cultured in BHIB medium assessed as reduction in bacterial growth incubated for 24 hrs by microdilution susceptibility test; format: functional; details: K36-18, 24 h; procedure, shortened: as §3
[10] = system: Escherichia coli; experiment: Antibacterial activity against multidrug-resistant Escherichia coli 50639799 producing Verona integron encoded metallo beta-lactamse-29 cultured in MHB medium assessed as reduction in bacterial growth incubated for 24 hrs by microdilution susceptibility test; format: functional; details: Escherichia coli, 50639799, 24 h; procedure, shortened: as §2
[11] = system: Escherichia coli; experiment: Antibacterial activity against multidrug-resistant Escherichia coli 50676002 producing New Delhi metallo-beta-lactamase-1 cultured in MHB medium assessed as reduction in bacterial growth incubated for 24 hrs by microdilution susceptibility test; format: functional; details: Escherichia coli, 50676002, 24 h; procedure, shortened: as §2
[12] = system: Escherichia coli; experiment: Antibacterial activity against multidrug-resistant Escherichia coli 50857972 producing imipenem-type carbapenemase-26 cultured in MHB medium assessed as reduction in bacterial growth incubated for 24 hrs by microdilution susceptibility test; format: functional; details: Escherichia coli, 50857972, 24 h; procedure, shortened: as §2
[13] = system: Pseudomonas aeruginosa; experiment: Antibacterial activity against multidrug-resistant Pseudomonas aeruginosa K34-73 producing Verona integron encoded metallo beta-lactamse-4 cultured in MHB medium assessed as reduction in bacterial growth incubated for 24 hrs by microdilution susceptibility test; format: functional; details: K34-73, 24 h; procedure, shortened: as §2
[14] = system: Pseudomonas aeruginosa; experiment: Antibacterial activity against multidrug-resistant Pseudomonas aeruginosa K44-24 producing imipenem-type carbapenemase-14 cultured in MHB medium assessed as reduction in bacterial growth incubated for 24 hrs by microdilution susceptibility test; format: functional; details: K44-24, 24 h; procedure, shortened: as §2
[15] = system: Pseudomonas aeruginosa; experiment: Antibacterial activity against multidrug-resistant Pseudomonas aeruginosa 50692172 producing New Delhi metallo-beta-lactamase-1 cultured in MHB medium assessed as reduction in bacterial growth incubated for 24 hrs by microdilution susceptibility test; format: functional; details: Pseudomonas aeruginosa, 50692172, 24 h; procedure, shortened: as §2
[16] = system: Pseudomonas aeruginosa; experiment: Antibacterial activity against multidrug-resistant Pseudomonas aeruginosa 50692520 producing Verona integron encoded metallo beta-lactamse cultured in MHB medium assessed as reduction in bacterial growth incubated for 24 hrs by microdilution susceptibility test; format: functional; details: Pseudomonas aeruginosa, 50692520, 24 h; procedure, shortened: as §2
[17] = system: Klebsiella pneumoniae; experiment: Antibacterial activity against multidrug-resistant Klebsiella pneumoniae K47-25 producing carbapenemase-2 cultured in MHB medium assessed as reduction in bacterial growth incubated for 24 hrs by microdilution susceptibility test; format: functional; details: K47-25, 24 h; procedure, shortened: as §2
[18] = system: Klebsiella pneumoniae; experiment: Antibacterial activity against multidrug-resistant Klebsiella pneumoniae 50531633 producing New Delhi metallo-beta-lactamase-1 and oxcillinase-181 cultured in MHB medium assessed as reduction in bacterial growth incubated for 24 hrs by microdilution susceptibility test; format: functional; details: Klebsiella pneumoniae, 50531633, 24 h; procedure, shortened: as §2
[19] = system: Klebsiella pneumoniae; experiment: Antibacterial activity against multidrug-resistant Klebsiella pneumoniae 50667959 producing Verona integron encoded metallo beta-lactamse-1 cultured in MHB medium assessed as reduction in bacterial growth incubated for 24 hrs by microdilution susceptibility test; format: functional; details: Klebsiella pneumoniae, 50667959, 24 h; procedure, shortened: as §2
[20] = system: Acinetobacter baumannii; experiment: Antibacterial activity against multidrug-resistant Acinetobacter baumannii K12-21 producing oxcillinase-58 cultured in MHB medium assessed as reduction in bacterial growth incubated for 24 hrs by microdilution susceptibility test; format: functional; details: K12-21, 24 h; procedure, shortened: as §2
[21] = system: Acinetobacter baumannii; experiment: Antibacterial activity against multidrug-resistant Acinetobacter baumannii K44-35 producing oxcillinase-23 cultured in MHB medium assessed as reduction in bacterial growth incubated for 24 hrs by microdilution susceptibility test; format: functional; details: K44-35, 24 h; procedure, shortened: as §2
[22] = system: Acinetobacter baumannii; experiment: Antibacterial activity against multidrug-resistant Acinetobacter baumannii K47-42 producing oxcillinase-23 cultured in MHB medium assessed as reduction in bacterial growth incubated for 24 hrs by microdilution susceptibility test; format: functional; details: K47-42, 24 h; procedure, shortened: as §2
[23] = system: Acinetobacter baumannii; experiment: Antibacterial activity against multidrug-resistant Acinetobacter baumannii K55-13 producing oxcillinase-24 cultured in MHB medium assessed as reduction in bacterial growth incubated for 24 hrs by microdilution susceptibility test; format: functional; details: K55-13, 24 h; procedure, shortened: as §2

SMILES	MIC [1] [µg/mL]	MIC [2] [µg/mL]	MIC [3] [µg/mL]	EC50 [4] [µg/mL]	selectivity ratio [5]	MIC [6] [µg/mL]	MIC [7] [µg/mL]	MIC [8] [µg/mL]	MIC [9] [µg/mL]	MIC [10] [µg/mL]	MIC [11] [µg/mL]	MIC [12] [µg/mL]	MIC [13] [µg/mL]	MIC [14] [µg/mL]	MIC [15] [µg/mL]	MIC [16] [µg/mL]	MIC [17] [µg/mL]	MIC [18] [µg/mL]	MIC [19] [µg/mL]	MIC [20] [µg/mL]	also measured
N=C(N)NCCNC(=O)C(CNC(=N)N)(Cc1ccc(F)c2ccccc12)Cc1ccc(F)c2ccccc12	0.5 (≈ 0.941 µM)	16 (≈ 30.1 µM)	8 (≈ 15 µM)	329 (≈ 619 µM)	165	4 (≈ 7.52 µM)	4 (≈ 7.52 µM)	16 (≈ 30.1 µM)	16 (≈ 30.1 µM)	32 (≈ 60.2 µM)	32 (≈ 60.2 µM)	32 (≈ 60.2 µM)	> 32	> 32	> 32	> 32	> 32	> 32	> 32	> 32	MIC [21]: > 32 µg/mL; MIC [22]: > 32 µg/mL; MIC [23]: > 32 µg/mL
NCCNCC(CN)(Cc1cc(C(F)(F)F)cc(C(F)(F)F)c1)Cc1cc(C(F)(F)F)cc(C(F)(F)F)c1	1 (≈ 1.76 µM)	4 (≈ 7.02 µM)	4 (≈ 7.02 µM)	23 (≈ 40.4 µM)	6	8 (≈ 14 µM)	8 (≈ 14 µM)	4 (≈ 7.02 µM)	8 (≈ 14 µM)	8 (≈ 14 µM)	8 (≈ 14 µM)	8 (≈ 14 µM)	32 (≈ 56.2 µM)	32 (≈ 56.2 µM)	16 (≈ 28.1 µM)	32 (≈ 56.2 µM)	16 (≈ 28.1 µM)	8 (≈ 14 µM)	8 (≈ 14 µM)	8 (≈ 14 µM)	MIC [21]: 8 µg/mL (≈ 14 µM); MIC [22]: 8 µg/mL (≈ 14 µM); MIC [23]: 8 µg/mL (≈ 14 µM)
N#CC(Cc1cc(C(F)(F)F)cc(C(F)(F)F)c1)(Cc1cc(C(F)(F)F)cc(C(F)(F)F)c1)C(=O)NCCN	8 (≈ 13.8 µM)	32 (≈ 55.2 µM)	64 (≈ 110 µM)	282 (≈ 487 µM)	18	16 (≈ 27.6 µM)	16 (≈ 27.6 µM)	16 (≈ 27.6 µM)	8 (≈ 13.8 µM)	> 32	> 32	> 32	> 32	> 32	> 32	> 32	> 32	> 32	> 32	> 32	MIC [21]: > 32 µg/mL; MIC [22]: > 32 µg/mL; MIC [23]: > 32 µg/mL
